Reference: ChEMBL document CHEMBL4371043, “Dynamic Generation of G-Quadruplex DNA Ligands by Target-Guided Combinatorial Chemistry on a Magnetic Nanoplatform” (J Med Chem, 2019)
Calls of active or inactive are those of the source. The rule behind the calls is not given here.

Legend:
A549 = test: Cytotoxicity against human A549 cells assessed as reduction in cell viability after 24 hrs by XTT assay; format: functional, cell-based; conditions: A549, 24 h
Outline: (§1)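 XTT viability: HeLa (DMEM), A549 (Ham's F12K) or NKE (glutamine-supplemented RPMI 1640), all with 10% FBS, 37 °C, 5% CO2; 10^4–10^5 cells/well exposed to 0–50 μM compound for 24 h, in triplicate. XTT/PMS added 2 h at 37 °C; absorbance 450 nm; viability as percent of untreated control.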

Quadruplex DNA [1] = test: Binding affinity to 6-FAM/TAMRA labeled cMYC G-quadruplex DNA (unknown origin) in potassium cacodylate buffer assessed as change in melting temperature at 1 uM at pH 7.4 by FRET-Based DNA melting assay; format: nucleic-acid assay
Outline: (§2)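 FRET melting: FAM/TAMRA dual-labelled oligos (G4: TG4AG3TG4AG3TG4A2G2; duplex: CA5T5GCA5T5G) annealed at 400 nM in 60 mM potassium cacodylate pH 7.4 (95 °C 5 min, cool 0.1 °C/min). Melting run on 200 nM oligo ± 1 μM ligand; excitation 480 nm, emission 530 nm, 37–95 °C, 30 reads per °C. ΔTm versus ligand-free DNA.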

Quadruplex DNA [2] = test: Binding affinity to cMYC G-quadruplex DNA (unknown origin) in tris-KCL buffer by fluorimetric titration assay; format: nucleic-acid assay
Outline: (§3)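 Fluorimetric titration: unlabelled pre-folded G4 (TG4AG3TG4AG3TG4A2G2) or duplex (CA5T5GCA5T5G) DNA added stepwise to 0.25 μM ligand in filtered, degassed 100 mM Tris·KCl pH 7.4; 25 °C, 1 cm quartz cuvette, excitation 300 nm. Apparent Kd from fitting emission intensity against [DNA] to a one-site Hill equation.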

dsDNA [3] = test: Binding affinity to 6-FAM/TAMRA labeled double stranded DNA (unknown origin) in potassium cacodylate buffer assessed as change in melting temperature at 1 uM at pH 7.4 by FRET-Based DNA melting assay; format: nucleic-acid assay; outline: as §2
Quadruplex DNA [4] = test: Displacement thiazole orange from cMYC G-quadruplex DNA (unknown origin) in tris-KCL buffer after 30 mins by FID assay; format: nucleic-acid assay
Outline: (§4)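 Thiazole orange displacement: pre-folded G4 or duplex DNA (0.25 μM) with TO (0.50 μM) in 100 mM Tris–KCl pH 7.4, 30 min rt; compound added stepwise, 3 min equilibration each, spectra excited at 501 nm. Percent TO displaced = 100 − (FA×100/FA0) from emission area; DC50 read from displacement-versus-concentration plot.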

dsDNA [5] = test: Binding affinity to double stranded DNA (unknown origin) in tris-KCL buffer by fluorimetric titration assay; format: nucleic-acid assay; outline: as §3
dsDNA [6] = test: Displacement thiazole orange from double stranded DNA (unknown origin) in tris-KCL buffer after 30 mins by FID assay; format: nucleic-acid assay; outline: as §4
[7] = Cytotoxicity against human NKE cells assessed as reduction in cell viability after 24 hrs by XTT assay; format: cell-based; outline: as §1
HeLa [8] = test: Cytotoxicity against human HeLa cells assessed as reduction in cell viability after 24 hrs by XTT assay; format: functional, cell-based; outline: as §1
Quadruplex DNA [9] = test: Binding affinity to cMYC G-quadruplex DNA G to A mutant promoter sequence (unknown origin) transfected in human Hela cells assessed as reduction in c-MYC promoter-linked expression at 1.5 uM incubated for 36 hrs by dual-luciferase reporter gene assay relative to control; format: cell-based; conditions: in the assay text read “wild-type promoter sequence” for “G to A mutant promoter sequence”
Outline: (§5)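 Dual luciferase in HeLa: 0.2 μg c-MYC Del4 firefly reporter (wild-type or G-to-A mutant G-rich region) co-transfected with 30 ng pRL-TK Renilla control, Lipofectamine 2000, serum-free DMEM; after 8 h switched to complete medium with ligand at 1 or 1.5 μM. Lysed at 36 h; firefly activity normalised to Renilla.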

dsDNA [10] = test: Binding affinity to double stranded DNA (unknown origin) assessed as reduction in fluorescence intensity at 0.25 uM by fluorimetric titration relative to control; format: nucleic-acid assay; outline: as §3
Quadruplex DNA [11] = test: Binding affinity to cMYC G-quadruplex DNA (unknown origin) assessed as reduction in fluorescence intensity at 0.25 uM by fluorimetric titration relative to control; format: nucleic-acid assay; outline: as §3
Quadruplex DNA [12] = test: Binding affinity to cMYC G-quadruplex DNA G to A mutant promoter sequence (unknown origin) transfected in human Hela cells assessed as reduction in c-MYC promoter-linked expression at 1 to 1.5 uM incubated for 36 hrs by dual-luciferase reporter gene assay relative to control; format: cell-based; outline: as §5
dsDNA [13] = test: Binding affinity to double stranded DNA (unknown origin) assessed as increase in emission intensity at 0.25 uM by fluorimetric titration relative to control; format: nucleic-acid assay; outline: as §3
Quadruplex DNA [14] = test: Binding affinity to cMYC G-quadruplex DNA (unknown origin) assessed as increase in emission intensity at 0.25 uM in presence of increasing concentration of DNA by fluorimetric titration relative to control; format: nucleic-acid assay; outline: as §3
Quadruplex DNA [15] = test: Binding affinity to 6-FAM/TAMRA labeled cMYC G-quadruplex DNA (unknown origin) in potassium cacodylate buffer assessed as change in melting temperature at 1 uM at pH 7.4 in presence of 1 to 200 equiv calf thymus DNA by FRET-Based DNA melting assay; format: nucleic-acid assay
Outline: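 Competition FRET melting: 0.2 μM FAM/TAMRA-labelled c-MYC G4 oligo with 1 μM ligand plus unlabelled calf-thymus duplex DNA at 1–200 equivalents of G4; ΔTm followed (excitation 480 nm, emission 530 nm, 37–95 °C ramp).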

[16] = Drug level in human HeLa cell nucleus at 0.5 uM measured after overnight incubation by NucRed647-staining based confocal microscopy; format: ADME, subcellular
Outline: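 Confocal: HeLa on coverslips treated overnight with 0.5 μM ligand, fixed 12 min in 1:1 acetone/methanol at −20 °C, nuclei stained with NucRed 647 Live 10 min in the dark; ligand localisation imaged by confocal laser scanning.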

Quadruplex DNA [17] = test: Binding affinity to cMYC G-quadruplex DNA in human HeLa cells assessed as reduction in cMYC protein expression at 1 uM after 24 hrs by Western blot analysis relative to control; format: cell-based
Outline: (§6)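 Western blot, HeLa: 24 h ligand exposure at 1.0, 1.5 or 2.0 μM; lysis in 20 mM Tris/100 mM NaCl/1 mM EDTA/0.5% Triton X-100, protein by Folin-Lowry; 70 μg on 12% SDS-PAGE, nitrocellulose, 4% BSA block; rabbit anti-c-MYC and mouse anti-GAPDH overnight at 4 °C, HRP secondaries 2 h; bands quantified densitometrically.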

Quadruplex DNA [18] = test: Effect on native parallel topology of cMYC G-quadruplex DNA (unknown origin) assessed as formation of negative band at 240 nm up to 10 equiv concentration by CD spectroscopy; format: nucleic-acid assay
Quadruplex DNA [19] = test: Binding affinity to cMYC G-quadruplex DNA in human HeLa cells assessed as induction of DNA damage by measuring increase in gammaH2AX foci at 1 to 2 uM measured after overnight incubation by alexafluor-647-based flow cytometry; format: cell-based
Outline: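 γH2AX flow cytometry: HeLa treated overnight with 1 or 2 μM ligand, trypsinised, fixed in 1% paraformaldehyde 30 min rt, permeabilised with 0.03% saponin 20 min, then stained 3 h with Alexa Fluor 647 anti-γH2AX (1:100 in PBS + 0.1% FBS).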

Quadruplex DNA [20] = test: Binding affinity to wild type cMYC G-quadruplex DNA promoter sequence (unknown origin) transfected in human Hela cells assessed as reduction in c-MYC promoter-linked expression at 1 uM incubated for 36 hrs by dual-luciferase reporter gene assay relative to control; format: cell-based; outline: as §5
Quadruplex DNA [21] = test: Binding affinity to cMYC G-quadruplex DNA in human HeLa cells assessed as reduction in cMYC protein expression at 2 uM after 24 hrs by Western blot analysis relative to control; format: cell-based; outline: as §6
Quadruplex DNA [22] = test: Binding affinity to cMYC G-quadruplex DNA in human HeLa cells assessed as reduction in cMYC protein expression at 1.5 uM after 24 hrs by Western blot analysis relative to control; format: cell-based; outline: as §6
Quadruplex DNA [23] = test: Binding affinity to cMYC G-quadruplex DNA in human HeLa cells assessed as reduction in cMYC protein expression after 24 hrs by Western blot analysis; format: cell-based; outline: as §6
Quadruplex DNA [24] = test: Binding affinity to wild type cMYC G-quadruplex DNA promoter sequence (unknown origin) transfected in human Hela cells assessed as reduction in c-MYC promoter-linked expression at 1.5 uM incubated for 36 hrs by dual-luciferase reporter gene assay relative to control; format: cell-based; outline: as §5
Quadruplex DNA [25] = test: Effect on native parallel topology of cMYC G-quadruplex DNA (unknown origin) assessed as formation of positive band at 260 nm up to 10 equiv concentration by CD spectroscopy; format: nucleic-acid assay
HeLa [26] = test: Effect on GAPDH protein expression in human HeLa cells at 1 to 2 uM after 24 hrs by Western blot analysis relative to control; format: ADME, cell-based; outline: as §6
Quadruplex DNA [27] = test: Binding affinity to cMYC G-quadruplex DNA (unknown origin) assessed as induction of red shift at 0.25 uM in presence of increasing concentration of DNA by fluorimetric titration relative to control; format: nucleic-acid assay; outline: as §3

ΔTm (Quadruplex DNA [1]) [°C]	Kd (Quadruplex DNA [2]) [µM]	ΔTm (dsDNA [3]) [°C]	DC50 (Quadruplex DNA [4]) [µM]	DC50 (dsDNA [6]) [µM]	Compound	IC50 (A549) [µM]	IC50 [7] [µM]	IC50 (HeLa [8]) [µM]	also measured
13.6	5.72	9.5	8.01	> 30	CCCCNCc1ccc2c(c1)c1cc(-c3ccc(OC)cc3)ccc1n2CCCN(C)C	4.3	> 50	2	Kd (dsDNA [5]): 6.63 µM; inhibition (Quadruplex DNA [9]): 14%
0.7	–	1.9	–	–	COc1ccc(-c2ccc3c(c2)c2cc(CNc4ccc(O)cc4)ccc2n3CCCN(C)C)cc1	–	–	–	–
11.8	7.17	8.5	> 25	> 30	C#CCNCc1ccc2c(c1)c1cc(-c3ccc(OC)cc3)ccc1n2CCCN(C)C	> 25	> 50	11.5	fold change (FC) (dsDNA [10]): 1.5; Kd (dsDNA [5]): 7.03 µM; fold change (FC) (Quadruplex DNA [11]): 1.5; Activity (Quadruplex DNA [12]): inactive
3.4	–	2.4	–	–	COc1ccc(-c2ccc3c(c2)c2cc(CNc4ccc([N+](=O)[O-])cc4)ccc2n3CCCN(C)C)cc1	–	–	–	–
23.4	1.08	0.58	2.25	> 30	COc1ccc(-c2ccc3c(c2)c2cc(CNc4ccc(OCCCN(C)C)cc4)ccc2n3CCCN(C)C)cc1	6.4	> 50	2.5	Activity (dsDNA [13]): inactive; fold change (FC) (Quadruplex DNA [14]): 4.4; Activity (Quadruplex DNA [15]): Active; Drug uptake [16]: Active; inhibition (Quadruplex DNA [17]): 27%; Activity (Quadruplex DNA [18]): inactive; Activity (Quadruplex DNA [19]): Active; inhibition (Quadruplex DNA [20]): 31%; inhibition (Quadruplex DNA [21]): 65%; inhibition (Quadruplex DNA [22]): 57%; inhibition (Quadruplex DNA [23]): Dose-dependent effect; inhibition (Quadruplex DNA [24]): 45%; Activity (Quadruplex DNA [25]): inactive; Activity (HeLa [26]): Non-Toxic; Activity (Quadruplex DNA [27]): Active; Activity (Quadruplex DNA [12]): inactive
3.5	–	1.1	–	–	COc1ccc(-c2ccc3c(c2)c2cc(CNC4CC4)ccc2n3CCCN(C)C)cc1	–	–	–	–
5.3	–	7.2	–	–	COc1ccc(-c2ccc3c(c2)c2cc(CNCCCN(C)C)ccc2n3CCCN(C)C)cc1	–	–	–	–
3.3	–	0.44	–	–	COc1ccc(-c2ccc3c(c2)c2cc(CNc4ccc(Br)cc4C)ccc2n3CCCN(C)C)cc1	–	–	–	–
3.2	–	1.15	–	–	COc1ccc(-c2ccc3c(c2)c2cc(CNc4nccs4)ccc2n3CCCN(C)C)cc1	–	–	–	–
5	–	3.79	–	–	COc1ccc(-c2ccc3c(c2)c2cc(CNc4ccc(C#CCN(C)C)cc4)ccc2n3CCCN(C)C)cc1	–	–	–	–
